Compounds with a hit are over-represented: about 2.8% of the library has one in this group of screens.
NPY Y1 blocker: NPY-Y1 (human) receptor antagonism | HEK293-CNG Y1 cells, membrane potential fluorescence; NPY at EC95, then isoproterenol | inhibition, % at 3.6 µM | P25929 | 1% of 200,000 active | AID 1040;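 active means inhibition above the campaign mean inhibition of all tested compounds plus 3 SD, cut at about 20% in these data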;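 further: 0% = DMSO wells given NPY plus isoproterenol and 100% = isoproterenol alone without NPY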
Target sequence (P25929 whole entry, looked up): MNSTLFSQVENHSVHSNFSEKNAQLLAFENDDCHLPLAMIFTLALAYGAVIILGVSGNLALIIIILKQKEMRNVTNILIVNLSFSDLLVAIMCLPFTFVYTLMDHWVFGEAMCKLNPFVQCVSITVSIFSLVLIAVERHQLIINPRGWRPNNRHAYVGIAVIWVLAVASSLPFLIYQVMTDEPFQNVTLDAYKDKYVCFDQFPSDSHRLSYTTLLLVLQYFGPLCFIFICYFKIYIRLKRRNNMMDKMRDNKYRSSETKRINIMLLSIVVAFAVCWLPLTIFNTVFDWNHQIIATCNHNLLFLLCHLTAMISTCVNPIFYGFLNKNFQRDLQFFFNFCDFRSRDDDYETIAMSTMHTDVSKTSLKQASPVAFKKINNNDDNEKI
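Test system: HEK293 cells co-expressing NPY Y1 receptor and cyclic-nucleotide gated channel; Also added: NPY (25 nM), isoproterenol (1 µM), Ro 20-1724 (25 µM); Compound dosing: one concentration, 3.6 µM, in 0.4% DMSO; Timing: dye 3 h, compound 60 min room temperature, stimulation 45 min; Technique: Membrane-potential fluorescent dye readout.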
NPY2 pot ag: potentiates or activates human NPY-Y2 receptor; P49146; 0.45% of 220,000 active; cells expressing NPY-Y2, potentiator/agonist read-out; activation, % at 3.6 µM; in the data active means activation above about 27%;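 further: cells stimulated with NPY near EC25 plus isoproterenol at EC100; 0% = vehicle plus submaximal agonist and 100% = vehicle plus saturating agonist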
NPY-Y2 antag: blocks the human neuropeptide Y Y2 receptor | NPY-Y2 expressing cells, antagonist mode | inhibition, % at 2.7 µM | 0.99% of 140,000 active; in the data active means inhibition above about 17%;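 further: 0% = vehicle with agonist challenge and 100% = reference antagonist with challenge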
EP2 mod: modulators of human EP2 prostaglandin E2 receptor. P43116. EP2-expressing cells, cAMP HTRF FRET, PGE2 co-stimulation. induction, % at 25 µM. 0.83% of 260,000 active;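 active means compounds whose cAMP rise, as percent of the full-agonist control response, exceeds 60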;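 further: rat C6 glioma line stably carrying human EP2 under a CMV promoter; the protocol text gives 20 µM as final concentration; 100% = response of wells given 1 µM PGE2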
NPY1 pot ag: potentiates or activates human NPY-Y1 receptor | NPY-Y1 expressing cells, potentiator/agonist activation | 0.37% of 220,000 active | P25929 | activation, % at 3.6 µM; in the data active means activation above about 33%, passing the limit was not always enough;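 further: cells stimulated with NPY at EC10 then isoproterenol at EC100; 0% = low agonist plus stimulus and 100% = saturating agonist plus stimulus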
PGE2 EP2 inh: blocks the human prostaglandin E2 receptor EP2 | P43116 | inhibition, % at 25 µM | C6 glioma cells expressing human EP2, cAMP TR-FRET; cells stimulated with saturating PGE2 | AID 1422 | 0.52% of 260,000 active;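 active means percent inhibition above 40 after rounding to a whole number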;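 further: rat C6 glioma host cells with rolipram phosphodiesterase inhibitor present; the protocol text gives 20 µM as final concentration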
NPY-Y1 antag ct: counter-screen for NPY-Y2 antagonists: human NPY-Y1 antagonism; shares compounds with NPY-Y2 antag; cell-based NPY-Y1 antagonism counterscreen; inhibition, % at 3.6 µM; 19% of 710 active; AID 1256; in the data active means inhibition above about 20%;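 further: cells challenged with NPY then isoproterenol with cAMP sensed through a CNG channel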
NPY-Y2 ant conf: confirmation of human neuropeptide Y receptor Y2 antagonists. shares compounds with NPY-Y2 antag. HEK293 NPY-Y2 CNG channel, membrane potential fluorescence. inhibition, % at 2.8 µM. 32% of 710 active. AID 1257;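 active means mean inhibition of triplicate wells above the hit cutoff set in the primary screen, cut at about 17% in these data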;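 further: 0% = DMSO with NPY challenge and 100% = BIIE0246 high control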
EP2 cAMP induct: EP2 receptor cAMP induction, counter-screens negative | shares compounds with EP2 mod | C6 glioma EP2 cells, cAMP HTRF induction; plus low (about EC15) PGE2 agonist | calls only at 20 µM (by protocol) | 47% of 1,300 active | AID 1080;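 active means cAMP induction above 50% in the main assay while under 30% in all four parallel counter assays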;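 further: rat C6 glioma cells stably expressing human EP2 receptor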
* = called active by the depositor; i = inactive; . = no result shown; + = active, no number; ! = not active in a repeat.

SMILES	NPY Y1 blocker	NPY2 pot ag	NPY-Y2 antag	EP2 mod	NPY1 pot ag	PGE2 EP2 inh	NPY-Y1 antag ct	NPY-Y2 ant conf	others
Clc1ccc(Sc2cc(N3CCOCC3)nc(-c3ccccc3)n2)cc1	-2.5	-5.9	0.7	51.5	-2.0	10.2	.	.
O=C(NC(=S)Nc1ccc(S(=O)(=O)Nc2nccs2)cc1)c1ccccc1	4.1	4.4	3.1	-100.9	-15.2	8.3	.	.
COc1ccc(-c2noc(-c3ccccc3-c3ccccc3)n2)cc1OC	12.2	-25.2	17.9*	77.2*	-61.0	.	6.0	15.4	EP2 cAMP induct=+
O=C(NCc1ccccc1)N(CCN1CCOCC1)Cc1cc2cc3c(cc2[nH]c1=O)OCO3	.	.	.	-10.7	.	8.0	.	.
COCCNC(=S)N(CCc1c(C)[nH]c2ccc(Cl)cc12)Cc1cccs1	-5.6	19.4	.	-37.2	7.1	0.9	.	.
Cc1cc(C(F)F)nn1CC(=O)NCc1ccco1	6.1	4.1	-2.5	1.6	15.6	2.3	.	.
COc1ccc(C(NC(=O)c2ccccn2)c2nccn2C)cc1 (configuration not stated)	.	.	.	-20.3	.	.	.	.
COC(=O)c1sccc1NC(=S)N1CCN(c2ccccc2F)CC1	4.5	-15.7	18.3*	20.9	-6.7	10.5	12.6	11.5
C=CCn1c(SCC(=O)N2CCc3ccccc3C2)nc2sc(C)c(C)c2c1=O	7.1	-4.0	19.1*	-3.8	-12.1	3.6	10.4	9.0
CCC(C)NC(=S)N(Cc1cc2ccc(C)c(C)c2[nH]c1=O)CC1CCCN1CC (configuration not stated)	.	.	.	1.3	.	11.1	.	.
Cc1ccc(SCc2cc(-c3ccc(Cl)cc3)no2)cc1	6.4	4.9	19.4*	-14.4	-10.7	.	12.6	17.0
O=C1C(Nc2ccccc2)=C(N2CCCCC2)C(=O)c2ccccc21	3.0	1.6	0.6	-3.6	-19.8	22.7	.	.
NC(=O)C1c2ccccc2Oc2ccccc21	.	.	.	-9.9	.	21.3	.	.
O=C(COC(=O)c1ccc(NS(=O)(=O)c2cccs2)cc1O)NCc1ccccc1	0.6	-8.7	.	0.8	3.1	2.1	.	.
COc1ccc(-c2cc(C(F)(F)F)nc(NCc3ccco3)n2)cc1OC	8.5	-17.1	17.5*	66.7*	-3.3	5.1	15.4	13.3	EP2 cAMP induct=+
CCc1nn(CC(=O)N(Cc2ccncc2)C2CC2)c(=O)c2cc3sccc3n12	.	.	.	1.7	.	.	.	.
COc1ccccc1NC(=O)N(Cc1cc2c(C)ccc(C)c2[nH]c1=O)C1CCCCC1	.	.	.	20.7	.	2.8	.	.
CCOC(=O)CC(NC(=O)Cc1ccccc1)c1ccccc1Cl (configuration not stated)	6.0	4.1	2.4	19.9	-24.0	10.7	.	.
CC[C@H](Cn1ncc2ccccc2c1=O)NC(=O)c1ccc2c(c1)OCCO2	.	.	.	-44.6	.	.	.	.
CCOc1ccc(N(CC(=O)N2CCCCCC2)S(=O)(=O)c2ccc(OC)c(OC)c2)cc1	.	.	.	15.1	.	6.5	.	.
CC(COc1cccc2ccccc12)CN1CCN(C)CC1 (configuration not stated)	0.2	1.4	17.4*	2.7	-0.8	4.4	7.2	7.2
Cc1noc(C)c1CSc1nc2ccccc2c(=O)n1-c1ccc(F)cc1F	18.4	-2.4	24.8*	56.2	-16.6	.	20.4*	13.9	EP2 cAMP induct=+
C/C=C/Cn1c(SCc2ccc(C)cc2)nc2c1c(=O)[nH]c(=O)n2C	8.4	-15.5	26.3*	86.0*!	-7.8	16.4	22.5*	42.4*	EP2 cAMP induct=+
C=CCn1c(SCc2c(C)noc2C)nc2cc(C(=O)O)ccc2c1=O	3.0	-0.4	5.5	19.9	15.5	5.2	.	.
COc1ccc(N2CCN(Cc3nc4c(c(=O)n(C)c(=O)n4C)n3Cc3cccc(C)c3)CC2)cc1	-1.2	2.1	24.5*	13.6	2.4	.	3.0	2.5
SMILES	NPY Y1 blocker	NPY2 pot ag	NPY-Y2 antag	EP2 mod	NPY1 pot ag	PGE2 EP2 inh	NPY-Y1 antag ct	NPY-Y2 ant conf	others
Cc1ccc(NC(=S)NCc2ccc3c(c2)OCO3)c(C)c1	6.0	-19.6	20.6*	-18.4	-9.4	9.0	7.1	10.3
COc1ccc(Cc2nnc(NC(=O)c3sc4ccccc4c3Cl)s2)cc1OC	.	.	.	-40.4	.	11.1	.	.
O=C(C1CCC1)N1CCc2cc(S(=O)(=O)Nc3ccc4c(c3)OCO4)ccc21	6.1	5.0	19.4*	-6.5	-36.5	10.6	4.6	7.0
Cc1nc2ccccc2cc1OCc1ccc(Cl)cc1	9.5	-3.9	19.2*	-10.4	-70.3	4.8	21.5*	17.2*
CC(C)=CCc1c(O)cc2oc3c(CC=C(C)C)c(O)c(O)c(CC=C(C)C)c3c(=O)c2c1O	.	.	.	13.3	.	26.2	.	.
CCN1c2ccccc2-c2nc3ccccc3n2C1c1ccco1 (configuration not stated)	11.6	-3.7	19.0*	42.0	4.1	4.2	15.6	7.4
COc1ccc(CCNC(=O)CCN2C(=O)C(C)Oc3ccc(C)cc32)cc1OC (configuration not stated)	4.9	-4.4	5.1	-1.7	-18.1	7.6	.	.
CCCCOP(=O)(OCCCC)C(Nc1ccccc1)c1ccc2c(c1)OCO2 (configuration not stated)	16.0	-1.4	18.7*	69.5*	-5.4	5.8	13.4	8.0	EP2 cAMP induct=i
CC1=CC(C)(C)N(S(=O)(=O)c2ccc(F)cc2)c2ccc(C)cc21	15.6	-33.3	18.6*	72.4*	-14.7	15.9	15.3	7.1	EP2 cAMP induct=+
O=C(CN1CCC(n2cnc3cc(F)ccc32)CC1)Nc1cccc(I)c1	.	.	.	-75.1	.	11.4	.	.
CCOC(=O)c1c(NC(=O)CSc2nnc(C)s2)sc2c1CCC(C)C2 (configuration not stated)	5.3	7.9	23.3*	53.0	-19.3	7.5	24.8*	14.2	EP2 cAMP induct=i
